In the library only some 2.9% were active in any assay of this set; here they are far more common.
Arrestin-AP2 inh: inhibitors of beta-arrestin/AP2 binding, primary screen, biochemical, GPCR trafficking, flow cytometry; beta-arrestin 1 C-terminal peptide binding to AP2 beta2-adaptin appendage (human); FITC-arrestin peptide / GST-AP2 beads; AP2 beta2 appendage carries R879A mutation; 340,000 tested, 0.31% active; inhibition, % at 10 µM; AID 504490, 2011;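 active = inhibition above a set limit, near 3 SD of compounds lacking own fluorescence, cut at about 54% in these data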;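 note: plate controls were DMSO wells for no effect and 5 µM unlabelled arrestin peptide for full effect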
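System: GST-AP2 R879A glutathione beads. Medium: PBS with 0.05% Tween 20 and 0.1% BSA. Also added: FITC-arrestin peptide, 50 nM. Incubation: 12 min plus 1 h, RT. Measured by: high-throughput flow cytometry of beads, ex 488, em 535 nm. Evaluation: percent drop in bead-associated FITC signal.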
FAS TE block: FAS thioesterase domain inhibitors, primary screen, biochemical, fluorescence intensity, uHTS | Fatty acid synthase (Homo sapiens), P49327 | recombinant FAS-TE, OMFH fluorogenic substrate, fluorescence endpoint | inhibition, % at 15 µM | 360,000 tested, 0.67% active | AID 602261, 2012;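 active = compounds whose normalised, plate-corrected inhibition of enzyme fluorescence in the single-dose primary screen is 50% or more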;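 note: 0% = DMSO with enzyme and 100% = substrate without enzyme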
Target sequence (P49327 whole entry, looked up, the tested form may be a part): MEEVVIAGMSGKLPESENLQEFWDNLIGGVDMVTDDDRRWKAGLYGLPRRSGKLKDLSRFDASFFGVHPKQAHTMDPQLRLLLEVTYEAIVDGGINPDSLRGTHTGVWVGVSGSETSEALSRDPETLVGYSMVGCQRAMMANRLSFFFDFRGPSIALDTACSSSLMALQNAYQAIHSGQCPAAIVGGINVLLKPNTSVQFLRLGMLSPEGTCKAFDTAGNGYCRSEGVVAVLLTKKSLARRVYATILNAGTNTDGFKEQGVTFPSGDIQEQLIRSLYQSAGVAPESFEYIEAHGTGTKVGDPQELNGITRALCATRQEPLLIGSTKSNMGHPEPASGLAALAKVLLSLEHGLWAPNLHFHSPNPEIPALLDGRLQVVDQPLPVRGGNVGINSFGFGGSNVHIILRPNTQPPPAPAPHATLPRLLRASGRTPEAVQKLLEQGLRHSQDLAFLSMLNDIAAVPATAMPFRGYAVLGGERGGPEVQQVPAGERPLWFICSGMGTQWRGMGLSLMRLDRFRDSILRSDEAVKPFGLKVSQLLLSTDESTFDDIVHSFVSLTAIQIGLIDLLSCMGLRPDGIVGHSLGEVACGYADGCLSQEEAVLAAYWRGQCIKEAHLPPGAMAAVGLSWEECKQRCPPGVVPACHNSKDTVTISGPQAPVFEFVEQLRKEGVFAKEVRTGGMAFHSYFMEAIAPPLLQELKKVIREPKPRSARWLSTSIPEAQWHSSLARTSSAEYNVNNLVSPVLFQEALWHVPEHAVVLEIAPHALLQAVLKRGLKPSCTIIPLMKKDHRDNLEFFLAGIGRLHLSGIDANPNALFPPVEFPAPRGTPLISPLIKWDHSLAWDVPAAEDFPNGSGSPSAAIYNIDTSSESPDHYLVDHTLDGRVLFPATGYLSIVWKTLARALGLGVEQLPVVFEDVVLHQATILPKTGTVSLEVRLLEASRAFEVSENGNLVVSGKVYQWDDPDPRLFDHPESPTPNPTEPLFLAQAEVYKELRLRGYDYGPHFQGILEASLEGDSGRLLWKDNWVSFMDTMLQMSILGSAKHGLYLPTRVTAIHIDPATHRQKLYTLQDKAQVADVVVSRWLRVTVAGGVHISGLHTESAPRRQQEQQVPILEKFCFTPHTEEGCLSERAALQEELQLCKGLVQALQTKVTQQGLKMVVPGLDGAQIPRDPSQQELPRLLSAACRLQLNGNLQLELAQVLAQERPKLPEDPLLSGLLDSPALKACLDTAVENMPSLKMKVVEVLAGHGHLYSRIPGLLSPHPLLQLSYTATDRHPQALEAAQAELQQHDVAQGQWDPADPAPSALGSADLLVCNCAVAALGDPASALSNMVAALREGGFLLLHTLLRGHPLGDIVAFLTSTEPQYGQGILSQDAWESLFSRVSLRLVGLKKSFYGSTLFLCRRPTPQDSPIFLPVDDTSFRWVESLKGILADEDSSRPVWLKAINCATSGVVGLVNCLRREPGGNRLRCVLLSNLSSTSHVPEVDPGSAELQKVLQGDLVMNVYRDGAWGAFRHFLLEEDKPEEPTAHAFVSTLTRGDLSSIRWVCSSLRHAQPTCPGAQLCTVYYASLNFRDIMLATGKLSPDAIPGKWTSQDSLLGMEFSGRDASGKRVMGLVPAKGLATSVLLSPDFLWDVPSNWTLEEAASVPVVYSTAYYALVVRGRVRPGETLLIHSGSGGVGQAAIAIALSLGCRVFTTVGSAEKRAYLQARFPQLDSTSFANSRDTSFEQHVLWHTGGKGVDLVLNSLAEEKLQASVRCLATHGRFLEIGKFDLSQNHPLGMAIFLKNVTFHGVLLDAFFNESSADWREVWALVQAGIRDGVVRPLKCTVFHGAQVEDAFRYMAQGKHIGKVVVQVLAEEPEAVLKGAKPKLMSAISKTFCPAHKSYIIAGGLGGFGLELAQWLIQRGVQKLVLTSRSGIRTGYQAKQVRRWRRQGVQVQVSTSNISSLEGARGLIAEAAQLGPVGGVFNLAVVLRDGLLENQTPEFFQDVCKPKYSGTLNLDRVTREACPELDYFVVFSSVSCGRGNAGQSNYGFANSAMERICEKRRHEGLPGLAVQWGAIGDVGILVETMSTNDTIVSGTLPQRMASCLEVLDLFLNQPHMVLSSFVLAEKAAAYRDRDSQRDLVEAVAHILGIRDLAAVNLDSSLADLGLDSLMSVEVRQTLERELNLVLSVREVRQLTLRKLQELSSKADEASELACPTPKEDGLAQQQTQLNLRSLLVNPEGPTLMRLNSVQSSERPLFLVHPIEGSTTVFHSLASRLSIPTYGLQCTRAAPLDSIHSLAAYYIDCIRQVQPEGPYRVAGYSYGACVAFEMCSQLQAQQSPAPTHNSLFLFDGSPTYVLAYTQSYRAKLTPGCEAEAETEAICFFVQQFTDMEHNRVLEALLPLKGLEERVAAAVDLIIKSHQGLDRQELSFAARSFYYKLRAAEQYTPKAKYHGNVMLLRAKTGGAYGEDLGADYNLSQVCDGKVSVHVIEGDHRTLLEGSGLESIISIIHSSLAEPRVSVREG
CendR NRP1 mod: modulators of CendR peptide binding to NRP-1, primary screen, biochemical, fluorescence polarization, uHTS | FAM-RPARPAR peptide binding to NRP-1 | Neuropilin-1 (Homo sapiens), O14786 | 360,000 tested, 0.85% active | inhibition, % at 25 µM | AID 602438, 2012;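 active = inhibition or corrected inhibition above about 18%, plus a signal ratio from 0.5 to 1.5, limit read from the data, passing the limit was not always enough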
ADAM17 inh: ADAM17 inhibitors, primary screen, biochemical, QFRET; Disintegrin and metalloproteinase domain-containing protein 17 (Homo sapiens), P78536; recombinant ADAM17, EDANS/DABCYL FRET peptide cleavage; inhibition, % at 6.95 µM; 370,000 tested, 0.83% active; AID 720648, 2013;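 active = inhibition above the mean of compounds lying between control limits plus 3 SD, set per campaign, cut at about 8.5% in these data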;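 note: 0% = DMSO-only wells as the low control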
CaV13 ICDI inh: Primary screen for inhibitors of IQ motif and Ca2+-dependent inactivation inhibitor domain binding in CACNA1D, Förster resonance energy transfer in living cells, … | AID 743397 | 340,000 tested, 0.098% active | HEK cells, CFP/YFP FRET ICDI-IQ, plate reader, 10 min; percent FRET-ratio fall versus neutral wells | inhibition, % at 12.3 µM;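 active = mean replicate inhibition of at least 30% and at least 1% of replicates passing that level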;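 note: 0% = median of the neutral control wells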
ADAM10 inh: human ADAM10 inhibitors, primary screen, biochemical, QFRET, HTS | inhibition, % at 7 µM | Disintegrin and metalloproteinase domain-containing protein 10 (Homo sapiens), O14672 | recombinant ADAM10, EDANS/DABCYL FRET peptide cleavage, 3 h | 370,000 tested, 0.62% active;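 active = inhibition above a per-campaign cutoff equal to the mean of compounds falling between control-based bounds plus 3 SD, cut at about 20% in these data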;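 note: 0% = DMSO wells while the 100% control is not disclosed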
ADAM10 confirm: human ADAM10 inhibitors, confirmation, biochemical, QFRET, triplicate; shares compounds with ADAM10 inh; ADAM10 QFRET peptide cleavage, EDANS fluorescence; inhibition, % at 6.95 µM; 2,100 tested, 1% active; AID 743208, 2013;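 active = inhibition above about 20% chosen separately for each screening run, limit read from the data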;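 note: 0% = DMSO wells and 100% = marimastat wells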
ADAM17 counter: ADAM17 inhibitors, counter-screen for ADAM10 exosite inhibitor project, biochemical, QFRET, high throughput; shares compounds with ADAM10 inh; ADAM17 QFRET peptide cleavage, EDANS fluorescence; inhibition, % at 6.95 µM; 2,100 tested, 0.5% active; AID 743214, 2013;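 active = mean triplicate inhibition above the solvent-only control wells' mean plus 3 SD, cut at about 12% in these data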;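 note: 0% = DMSO wells and 100% = marimastat wells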
* = called active by the depositor; i = inactive; · = not tested or not shown.

SMILES	Arrestin-AP2 inh	FAS TE block	CendR NRP1 mod	ADAM17 inh	CaV13 ICDI inh	ADAM10 inh	ADAM10 confirm	ADAM17 counter
COC(=O)c1cc(-c2ccccc2)c(=O)n2c1CCC2	·	·	·	-4	·	-14	·	·
COCCn1c(SCc2cc(=O)n3ccsc3n2)nnc1-c1ccncc1	-10	-9	-10	-4	-6	-2	·	·
CCC(c1nnnn1C(C)C)N1CCN(C2CCCC2)CC1 (centres undefined)	-1	-6	2	1	-6	74*	-3	0
O=C(c1ccc(C#CC2(O)CCCCC2)cc1)N1CCN(C(c2ccccc2)c2ccccc2)CC1	3	16	2	4	-3	25*	6	2
Nc1[nH]c(C(=O)c2ccc(Br)cc2)c(-c2ccncc2)c1C(=O)NCCc1c[nH]c2ccccc12	·	·	·	4	-14	2	·	·
COC(=O)[C@]12C[C@H](CC(=O)NCCc3ccccc3OC)C(=O)N(Cc3cccc4ccccc34)C1=C[C@H](C1CCCC1)O[C@@H]2C	·	·	·	7	·	25*	10	3
Cc1ccc(S(=O)(=O)N2[C@@H](c3ccccc3F)C(C(=O)O)=CC[C@H]2c2ccc3c(c2)OCO3)cc1	-4	-2	-14	-5	-11	-1	·	·
CN1C[C@@H]2[C@@H]3C(=O)N(Cc4ccccc4)C(=O)[C@@H]3[C@](Cc3ccccc3)(C1=O)N2C(=O)c1ccc(F)cc1	-2	-6	-8	-4	-9	-12	·	·
O=C(C(=Cc1ccc(O)cc1)c1ccccc1)c1ccccc1	·	24	3	8	-10	30*	8	2
S=c1[nH]cc(-c2ccccc2)n1-c1ccccc1	8	-6	4	11*	-4	23*	-2	0
CC(=O)c1ccccc1C(=O)N1CCC(CCC(=O)NCc2ccc(F)cc2)CC1	·	-7	-1	0	-9	-5	·	·
COC(=O)C1=CN(Cc2ccc(F)cc2)C=C(C(=O)OC)C1c1cc(OC)c(OC)c(OC)c1	19	11	12	-230	-19	i	·	·
CC(=O)c1cc(-c2ccccc2)n(CC(=O)NCc2ccc(Cl)cc2)c1C	·	·	·	1	·	-8	·	·
OC(c1ccccc1)(c1nc(-c2ccc(Cl)cc2)cs1)C(F)(F)F (centres undefined)	·	43	-17	8	-5	23*	11	3
O=C(Nc1ccc(OCC(F)(F)C(F)F)c(C(F)(F)F)c1)c1ccccc1	40	35	4	7	·	24*	3	0
C#CCNC(=O)C1=C[C@H](C2CCCCC2)C[C@H](OCc2ccc(CO)cc2)O1	11	7	-9	0	-5	4	·	·
COc1ccc(CCN2C(=S)N(c3ccccc3)C(=O)C2CC(=O)O)cc1OC (centres undefined)	8	-5	5	0	-19	8	·	·
Cc1ccc(S(=O)(=O)N2CCN(CCc3ccccc3)CC2)c(C)c1	-18	13	5	1	-19	-1	·	·
COc1ccccc1C(=O)COC(=O)CNS(=O)(=O)c1ccc(C)c(C)c1	-8	3	2	-2	-5	-9	·	·
Cc1ccc(N=C(NOCc2ccc(Cl)cc2Cl)c2nonc2N)c(C)c1	-7	41	0	5	-8	21*	7	2
CN(CCCC1CCCC1)C(=O)c1cc(COc2ccc(F)cc2F)on1	36	37	8	1	·	22*	5	2
CCCCC(=O)N1CCCC(c2nc3c(nnn3Cc3cc(C)ccc3C)c(=O)[nH]2)C1 (centres undefined)	4	4	-5	-3	-8	88*	0	0
O=C1c2cc(CO)cc(O)c2C(=O)c2c(O[C@@H]3OC(CO)[C@@H](O)[C@@H](O)[C@@H]3O)cccc21 (some centres undefined)	6	-9	-5	1	·	-4	·	·
O=C(N[C@@H](Cc1ccccc1)C(=O)OCc1ccccc1)c1nc[nH]c1C(=O)N1CCc2ccccc2C1	27	16	6	9.3*	-11	20*	3	2
CCOC(=O)N1CCC(NC(=O)CCCN2C(=O)CSc3ncccc32)CC1	2	-3	0	-3	·	-9	·	·
SMILES	Arrestin-AP2 inh	FAS TE block	CendR NRP1 mod	ADAM17 inh	CaV13 ICDI inh	ADAM10 inh	ADAM10 confirm	ADAM17 counter
Cn1c(SCC(=O)N2CC(=O)Nc3ccccc32)nnc1C(F)(F)F	-2	-6	-10	-1	-4	-21	·	·
CC(=O)c1c(C)nc2sc3c(=N)n(N)cnc3c2c1-c1ccc(Cl)cc1	-10	-2	-2	1	-3	21*	3	1
O=C(Nc1ccccc1)c1nc[nH]c1C(=O)NCc1ccccc1	24	12	-4	8	-10	24*	2	1
COc1ccc(-c2cn[nH]c2-c2ccc(OCc3ccccc3)cc2O)cc1	18	-4	12	7	-6	20*	14	5
CCOC1=C2[C@@H](CN(S(=O)(=O)c3ccc(C)cc3)[C@H]2c2ccccc2)[C@H]2C(=O)N(c3ccccc3)C(=O)[C@H]2C1	·	28	-6	-4	-4	-19	·	·
Cc1csc(NC(=O)c2cccc(Cn3nc(C)c(Br)c3C)c2)n1	-4	9	-15	3	-4	20*	4	1
CCN1C(=O)[C@H]2[C@@H](c3ccc(-c4cccc(Cl)c4)cc3)N[C@@](C)(C(=O)OC)[C@H]2C1=O	14	14	5	5	-11	24*	-1	0
COc1ccc(NC(=O)c2cc(-c3cc(C)cc(F)c3)n[nH]2)cc1OC	·	7	-3	8	-4	26*	0	0
CCOC(=O)c1ccc(NC(=S)NC(=O)c2cncc(Br)c2)cc1	-13	-4	-2	-2	-4	75*	0	0

Assay outcomes deposited in PubChem by several laboratories.
